Where a SMILES comes first, the peptide text is derived from it. [ ]: non-standard residue; d: D form. d(hArg(Et2)) = CCN=C(NCC)NCCCC[C@@H](N)C(=O)O; hArg(Et2) = CCN=C(NCC)NCCCC[C@H](N)C(=O)O; dPhe(4-Cl) = N[C@H](Cc1ccc(Cl)cc1)C(=O)O; d2Nal = N[C@H](Cc1ccc2ccccc2c1)C(=O)O; Lys(iPr) = CC(C)NCCCC[C@H](N)C(=O)O; NMeY = CN[C@@H](Cc1ccc(O)cc1)C(=O)O; d3Pal = N[C@H](Cc1cccnc1)C(=O)O
Experiments:
[1] = target: T1, Gonadotropin-releasing hormone receptor (Homo sapiens, UniProt P30968); assay: Competitive antagonism of GnRH-induced response in the reporter gene assay; format: functional; conditions: read-out: pA2 (converted)
T1 sequence (P30968 whole entry): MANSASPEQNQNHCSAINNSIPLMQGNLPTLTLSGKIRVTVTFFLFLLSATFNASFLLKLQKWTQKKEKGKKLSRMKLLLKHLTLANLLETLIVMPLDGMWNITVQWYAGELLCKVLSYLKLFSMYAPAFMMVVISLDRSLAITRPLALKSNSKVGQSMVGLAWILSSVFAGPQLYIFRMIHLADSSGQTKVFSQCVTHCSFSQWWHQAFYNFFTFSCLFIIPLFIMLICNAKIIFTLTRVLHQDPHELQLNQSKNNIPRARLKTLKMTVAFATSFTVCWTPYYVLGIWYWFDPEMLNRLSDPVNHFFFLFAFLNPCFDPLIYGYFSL
Outline: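 Same HEK293 human GnRH receptor luciferase reporter cells. Seven-point GnRH curve (10 µM to 10 pM final) run in duplicate without or with four to five increasing compound concentrations (10 min preincubation, 37 °C), then 5 h and luminescence. GnRH EC50 at each level by four-parameter logistic fit, giving pA2; mean of two determinations in duplicate.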

[2] = target: T1, Gonadotropin-releasing hormone receptor; assay: Antagonism of human GnHR receptor, determined in a reporter gene assay in HEK293 cells; format: functional, cell-based
Outline: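 HEK293 cells stably expressing cloned human GnRH receptor plus luciferase reporter under LH alpha subunit promoter, plated 24 h before assay. Compound in 1% DMSO added 10 min at 37 °C, then GnRH at 3 nM final; 5 h incubation, luciferase luminescence read. Six concentrations in duplicate; blank-subtracted cps as % of GnRH control; mean of two determinations.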

Rattus norvegicus = species on record: Rattus norvegicus; assay: Compound was tested for inhibition of Leutenizing hormone release at 72 hours (long duration) in castrated male rat assay; format: functional; set-up: concentration or dose not given beside the values
Outline: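 Male Sprague-Dawley rats (180-200 g), castrated under ether 10 days earlier, 5 per group. 50 µg/rat given sc in 100 µL 40 mM phosphate buffer with 0.1% BSA and 0.6% DMSO; acyline run as internal standard. Tail blood taken predose and at 24, 48, 72, 96 (sometimes 120) h; plasma LH by RIA. Duration classed by >80% LH inhibition at each time.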

Row | SMILES | Kb [1] [nM] | IC50 [2] [nM] | Inhibition (Rattus norvegicus) [%]
1 | CC(=O)NCc1ccc(C[C@@H](NC(=O)[C@H](Cc2ccc(NC(=O)[C@@H]3CC(=O)NC(=O)N3)cc2)NC(=O)[C@H](CO)NC(=O)[C@@H](Cc2cccnc2)NC(=O)[C@@H](Cc2ccc(Cl)cc2)NC(=O)[C@@H](Cc2ccc3ccccc3c2)NC(C)=O)C(=O)N[C@@H](CC(C)C)C(=O)N[C@@H](CCCCNC(C)C)C(=O)N2CCC[C@H]2C(=O)N[C@H](C)C(N)=O)cc1 [listing 1 of 2 here] | – | – | >80
2 | CC(=O)N[C@H](Cc1ccc2ccccc2c1)C(=O)N[C@H](Cc1ccc(Cl)cc1)C(=O)N[C@H](Cc1cccnc1)C(=O)N[C@@H](CO)C(=O)N[C@@H](Cc1ccc(NC(=O)[C@@H]2CC(=O)NC(=O)N2)cc1)C(=O)N[C@H](Cc1ccc(NC(=O)[C@@H]2CC(=O)NC(=O)N2)cc1)C(=O)N[C@@H](CC(C)C)C(=O)N[C@@H](CCCCNC(C)C)C(=O)N1CCC[C@H]1C(=O)N[C@H](C)C(N)=O | 1 | 10.8 | –
3 | CC(=O)N[C@H](Cc1ccc2ccccc2c1)C(=O)N[C@H](Cc1ccc(Cl)cc1)C(=O)N[C@H](Cc1cccnc1)C(=O)N[C@@H](CO)C(=O)N[C@@H](Cc1ccc(NC(=O)[C@@H]2CC(=O)NC(=O)N2)cc1)C(=O)N[C@H](Cc1ccc2ccccc2c1)C(=O)N[C@@H](CC(C)C)C(=O)N[C@@H](CCCCNC(C)C)C(=O)N1CCC[C@H]1C(=O)N[C@H](C)C(N)=O | – | 13 | –
4 | CC(=O)Nc1ccc(C[C@@H](NC(=O)[C@H](Cc2ccc(CNC(=O)[C@@H]3CC(=O)NC(=O)N3)cc2)NC(=O)[C@H](CO)NC(=O)[C@@H](Cc2cccnc2)NC(=O)[C@@H](Cc2ccc(Cl)cc2)NC(=O)[C@@H](Cc2ccc3ccccc3c2)NC(C)=O)C(=O)N[C@@H](CC(C)C)C(=O)N[C@@H](CCCCNC(C)C)C(=O)N2CCC[C@H]2C(=O)N[C@H](C)C(N)=O)cc1 [listing 1 of 2 here] | – | – | >80
5 | CC(=O)NCc1ccc(C[C@@H](NC(=O)[C@H](Cc2ccc(NC(=O)[C@H]3CC(=O)NC(=O)N3)cc2)NC(=O)[C@H](CO)NC(=O)[C@@H](Cc2cccnc2)NC(=O)[C@@H](Cc2ccc(Cl)cc2)NC(=O)[C@@H](Cc2ccc3ccccc3c2)NC(C)=O)C(=O)N[C@@H](CC(C)C)C(=O)N[C@@H](CCCCNC(C)C)C(=O)N2CCC[C@H]2C(=O)N[C@H](C)C(N)=O)cc1 [listing 2 of 2 here] | – | – | >80
6 | CC(=O)Nc1ccc(C[C@@H](NC(=O)[C@H](Cc2ccc(NC(=O)c3cc(=O)[nH]c(=O)[nH]3)cc2)NC(=O)[C@H](CO)NC(=O)[C@@H](Cc2cccnc2)NC(=O)[C@@H](Cc2ccc(Cl)cc2)NC(=O)[C@@H](Cc2ccc3ccccc3c2)NC(C)=O)C(=O)N[C@@H](CC(C)C)C(=O)N[C@@H](CCCCNC(C)C)C(=O)N2CCC[C@H]2C(=O)N[C@H](C)C(N)=O)cc1 | – | 10.7 | –
7 | CC(=O)N[C@H](Cc1ccc2ccccc2c1)C(=O)N[C@H](Cc1ccc(Cl)cc1)C(=O)N[C@H](Cc1cccnc1)C(=O)N[C@@H](CO)C(=O)N[C@@H](Cc1ccc(NC(=O)[C@@H]2CC(=O)NC(=O)N2)cc1)C(=O)N[C@H](CCCNC(N)=O)C(=O)N[C@@H](CC(C)C)C(=O)N[C@@H](CCCCNC(C)C)C(=O)N1CCC[C@H]1C(=O)N[C@H](C)C(N)=O [listing 1 of 2 here] | – | – | >80
8 | CC(=O)NCc1ccc(C[C@@H](NC(=O)[C@H](Cc2ccc(NC(=O)[C@@H]3CC(=O)NC(=O)N3)cc2)NC(=O)[C@H](CO)NC(=O)[C@@H](Cc2cccnc2)NC(=O)[C@@H](Cc2ccc(Cl)cc2)NC(=O)[C@@H](Cc2ccc3ccccc3c2)NC(C)=O)C(=O)N[C@@H](CC(C)C)C(=O)N[C@@H](CCCCNC(C)C)C(=O)N2CCC[C@H]2C(=O)N[C@H](C)C(N)=O)cc1 [listing 2 of 2 here] | 1 | 9.5 | –
9 | CCNC(=O)[C@@H]1CCCN1C(=O)[C@H](CCCCNC(C)C)NC(=O)[C@H](CC(C)C)NC(=O)[C@@H](Cc1ccc(CNC(N)=O)cc1)NC(=O)[C@H](Cc1ccc(NC(=O)[C@@H]2CC(=O)NC(=O)N2)cc1)NC(=O)[C@H](CO)NC(=O)[C@@H](Cc1cccnc1)NC(=O)[C@@H](Cc1ccc(Cl)cc1)NC(=O)[C@@H](Cc1ccc2ccccc2c1)NC(C)=O | 0.631 | 8.8 | –
10 | CC(=O)N[C@H](Cc1ccc2ccccc2c1)C(=O)N[C@H](Cc1ccc(Cl)cc1)C(=O)N[C@H](Cc1cccnc1)C(=O)N[C@@H](CO)C(=O)N[C@@H](Cc1ccc(NC(=O)[C@@H]2CC(=O)NC(=O)N2)cc1)C(=O)N[C@H](Cc1ccc(NC(N)=O)cc1)C(=O)N[C@@H](CC(C)C)C(=O)N[C@@H](CCCCNC(C)C)C(=O)N1CCC[C@H]1C(=O)N[C@@H](C)CO | – | – | >80

Second part, led by results:

Row | Kb [1] [nM] | IC50 [2] [nM] | SMILES | Inhibition (Rattus norvegicus) [%]
11 | 0.794 | 3.5 | CC(=O)N[C@H](Cc1ccc2ccccc2c1)C(=O)N[C@H](Cc1ccc(Cl)cc1)C(=O)N[C@H](Cc1cccnc1)C(=O)N[C@@H](CO)C(=O)N(C)[C@@H](Cc1ccc(O)cc1)C(=O)N[C@H](CC(N)=O)C(=O)N[C@@H](CC(C)C)C(=O)N[C@@H](CCCCNC(C)C)C(=O)N1CCC[C@H]1C(=O)N[C@H](C)C(N)=O [ABARELIX] (Ac-[d2Nal][dPhe(4-Cl)][d3Pal]S[NMeY][dN]L[Lys(iPr)]P[dA]-NH2) | –
12 | 2 | 2.8 | CC(=O)N[C@H](Cc1ccc2ccccc2c1)C(=O)N[C@H](Cc1ccc(Cl)cc1)C(=O)N[C@H](Cc1cccnc1)C(=O)N[C@@H](CO)C(=O)N[C@@H](Cc1ccc(NC(=O)[C@@H]2CC(=O)NC(=O)N2)cc1)C(=O)N[C@H](Cc1cccnc1)C(=O)N[C@@H](CC(C)C)C(=O)N[C@@H](CCCCNC(C)C)C(=O)N1CCC[C@H]1C(=O)N[C@H](C)C(N)=O | –
13 | 1.58 | 7 | CC(=O)NCc1ccc(C[C@@H](NC(=O)[C@H](Cc2ccc(NC(=O)[C@H]3CC(=O)NC(=O)N3)cc2)NC(=O)[C@H](CO)NC(=O)[C@@H](Cc2cccnc2)NC(=O)[C@@H](Cc2ccc(Cl)cc2)NC(=O)[C@@H](Cc2ccc3ccccc3c2)NC(C)=O)C(=O)N[C@@H](CC(C)C)C(=O)N[C@@H](CCCCNC(C)C)C(=O)N2CCC[C@H]2C(=O)N[C@H](C)C(N)=O)cc1 [listing 1 of 2 here] | –
14 | 0.316 | 7.9 | CC(=O)Nc1ccc(C[C@@H](NC(=O)[C@H](Cc2ccc(CNC(=O)[C@@H]3CC(=O)NC(=O)N3)cc2)NC(=O)[C@H](CO)NC(=O)[C@@H](Cc2cccnc2)NC(=O)[C@@H](Cc2ccc(Cl)cc2)NC(=O)[C@@H](Cc2ccc3ccccc3c2)NC(C)=O)C(=O)N[C@@H](CC(C)C)C(=O)N[C@@H](CCCCNC(C)C)C(=O)N2CCC[C@H]2C(=O)N[C@H](C)C(N)=O)cc1 [listing 2 of 2 here] | –
15 | 0.501 | 3.6 | CCN=C(NCC)NCCCC[C@H](NC(=O)[C@H](CC(C)C)NC(=O)[C@@H](CCCCNC(=NCC)NCC)NC(=O)[C@H](Cc1ccc(O)cc1)NC(=O)[C@H](CO)NC(=O)[C@@H](Cc1cccnc1)NC(=O)[C@@H](Cc1ccc(Cl)cc1)NC(=O)[C@@H](Cc1ccc2ccccc2c1)NC(C)=O)C(=O)N1CCC[C@H]1C(=O)N[C@H](C)C(N)=O [GANIRELIX ACETATE] (Ac-[d2Nal][dPhe(4-Cl)][d3Pal]SY[d(hArg(Et2))]L[hArg(Et2)]P[dA]-NH2) | –
16 | 1.26 | 5.6 | CC(=O)N[C@H](Cc1ccc2ccccc2c1)C(=O)N[C@H](Cc1ccc(Cl)cc1)C(=O)N[C@H](Cc1cccnc1)C(=O)N[C@@H](CO)C(=O)N[C@@H](Cc1ccc(NC(=O)[C@@H]2CC(=O)NC(=O)N2)cc1)C(=O)N[C@H](Cc1ccc(CNC(N)=O)cc1)C(=O)N[C@@H](CC(C)C)C(=O)N[C@@H](CCCCNC(C)C)C(=O)N1CCC[C@H]1C(=O)N[C@H](C)C(N)=O | –
17 | 0.794 | 7.9 | CNC(=O)NCc1ccc(C[C@@H](NC(=O)[C@H](Cc2ccc(NC(=O)[C@@H]3CC(=O)NC(=O)N3)cc2)NC(=O)[C@H](CO)NC(=O)[C@@H](Cc2cccnc2)NC(=O)[C@@H](Cc2ccc(Cl)cc2)NC(=O)[C@@H](Cc2ccc3ccccc3c2)NC(C)=O)C(=O)N[C@@H](CC(C)C)C(=O)N[C@@H](CCCCNC(C)C)C(=O)N2CCC[C@H]2C(=O)N[C@H](C)C(N)=O)cc1 | –
18 | – | 7.7 | CC(=O)N[C@H](Cc1ccc2ccccc2c1)C(=O)N[C@H](Cc1ccc(Cl)cc1)C(=O)N[C@H](Cc1cccnc1)C(=O)N[C@@H](CO)C(=O)N[C@@H](Cc1ccc(NC(=O)[C@H]2CC(=O)NC(=O)N2)cc1)C(=O)N[C@H](Cc1ccc(CNC(N)=O)cc1)C(=O)N[C@@H](CC(C)C)C(=O)N[C@@H](CCCCNC(C)C)C(=O)N1CCC[C@H]1C(=O)N[C@H](C)C(N)=O | –
19 | 0.794 | 5.8 | CC(=O)N[C@H](Cc1ccc2ccccc2c1)C(=O)N[C@H](Cc1ccc(Cl)cc1)C(=O)N[C@H](Cc1cccnc1)C(=O)N[C@@H](CO)C(=O)N[C@@H](Cc1ccc(NC(=O)[C@@H]2CC(=O)NC(=O)N2)cc1)C(=O)N[C@H](CCCNC(N)=O)C(=O)N[C@@H](CC(C)C)C(=O)N[C@@H](CCCCNC(C)C)C(=O)N1CCC[C@H]1C(=O)N[C@H](C)C(N)=O [listing 2 of 2 here] | –
20 | 0.631 | 6.4 | CC(=O)Nc1ccc(C[C@H](NC(=O)[C@H](CO)NC(=O)[C@@H](Cc2cccnc2)NC(=O)[C@@H](Cc2ccc(Cl)cc2)NC(=O)[C@@H](Cc2ccc3ccccc3c2)NC(C)=O)C(=O)N[C@H](Cc2ccc(CNC(N)=O)cc2)C(=O)N[C@@H](CC(C)C)C(=O)N[C@@H](CCCCNC(C)C)C(=O)N2CCC[C@H]2C(=O)N[C@H](C)C(N)=O)cc1 | –
